# Source: ChEMBL document CHEMBL6134784, “Furoxan-piplartine hybrids as effective NO donors and ROS inducers in PC3 cancer cells: design, synthesis, and biological evaluation” (RSC Med Chem, 2024)
# Calls of active or inactive are those of the source. The calls are words filed in the database; no cut-off is given here.
# Columns and labels:
# MCF7 = test: Cytotoxicity against human MCF7 cells assessed as reduction in cell viability measured after 48 hrs by CCK-8 assay; format: functional, cell-based; conditions: MCF7, 48 h
# Summary of the method: (§1)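 CCK-8 viability: cells grown in RPMI-1640 with 10% FBS, 1×10^4 per well, attached 24 h, then medium replaced with fresh medium containing a range of compound concentrations for 48 h at 37 °C, 5% CO2. CCK-8 added 3 h, absorbance 450 nm; vehicle control set as 100%. IC50 by nonlinear regression, mean ± SD, at least two experiments in triplicate.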
# OVCAR-3 = test: Cytotoxicity against human OVCAR-3 cells assessed as reduction in cell viability measured after 48 hrs by CCK-8 assay; format: functional, cell-based; conditions: OVCAR-3, 48 h; summary of the method: as §1
# [1] = Cytotoxicity against human PNT2 cells assessed as reduction in cell viability measured after 48 hrs by CCK-8 assay; format: toxicity, cell-based; summary of the method: as §1
# PC-3 [2] = test: Cytotoxicity against human PC-3 cells assessed as reduction in cell viability measured after 48 hrs by CCK-8 assay; format: functional, cell-based; conditions: PC-3, 48 h; summary of the method: as §1
# PC-3 [3] = test: Cytotoxicity against human PC-3 cells assessed as reduction in cell viability at 0.05 uM measured after 24 hrs by SRB assay; format: functional, cell-based
# Summary of the method: (§2)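 SRB assay: PC3 seeded 1×10^4 per well, after 24 h exposed 24 h at 37 °C, 5% CO2 with or without 1 mM N-acetyl-L-cysteine; vehicle 0.1% DMSO. Fixed with 15% TCA at 4 °C for 1 h, dried, stained 0.4% sulforhodamine B, dye solubilized in 10 mM Tris, absorbance 540 nm; ANOVA/Tukey.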
# PC-3 [4] = test: Cytotoxicity against human PC-3 cells assessed as reduction in cell viability at 0.05 uM measured after 24 hrs in presence of antioxidant N-acetyl-L-cysteine by SRB assay; format: functional, cell-based; summary of the method: as §2
# [5] = Selectivity index, ratio of IC50 for cytotoxicity against human PNT2 cells to IC50 for cytotoxicity against human PC-3 cells; format: toxicity, cell-based; conditions: PNT2 cells versus PC-3 cells, read-out: Ratio IC50
# Summary of the method: (§3)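 CCK-8 was added for 3 h and A450 read, with vehicle set as 100% viability. IC50 was fitted by nonlinear regression from ≥2 experiments in triplicate. SI = normal-cell IC50 divided by the matched cancer-cell IC50.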
# PC-3 [6] = test: Induction of nitric oxide production in human PC-3 cells assessed as nitrite level at 100 uM measured after 12 to 48 hrs by Griess assay; format: functional; conditions: time 12-48 hrs
# Summary of the method: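 PC3 cells were seeded at 1×10^4 per well and grown 24 h, then moved to serum-free RPMI with 100 μM compound for 12, 24 or 48 h at 37 °C. Supernatant was mixed with 1% sulfanilamide in 2.5% H3PO4 (10 min, dark), then 0.1% NED (10 min, 37 °C), and A540 was read. Nitrite was calculated from a NaNO2 curve (0–100 μM). Controls were DMSO and SNP 100 μM. Data from ≥3 independent experiments in triplicate, mean ± SD.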
# [7] = Selectivity index, ratio of IC50 for cytotoxicity against human MCF-10A cells to IC50 for cytotoxicity against human MCF7 cells; format: toxicity, cell-based; conditions: MCF-10A cells versus MCF7 cells, read-out: Ratio IC50; summary of the method: as §3
# [8] = Cytotoxicity against human MCF-10A cells assessed as reduction in cell viability measured after 48 hrs by CCK-8 assay; format: toxicity, cell-based; summary of the method: as §1
# PC-3 [9] = test: Cytotoxicity against human PC-3 cells assessed as reduction in cell viability at 0.24 uM measured after 24 hrs by SRB assay; format: functional, cell-based; summary of the method: as §2
# PC-3 [10] = test: Cytotoxicity against human PC-3 cells assessed as reduction in cell viability at 0.24 uM measured after 24 hrs in presence of antioxidant N-acetyl-L-cysteine by SRB assay; format: functional, cell-based; summary of the method: as §2
SMILES,IC50 (MCF7) [µM],IC50 (OVCAR-3) [µM],IC50 at 48 h [1] [µM],IC50 (PC-3 [2]) [µM],Activity (PC-3 [3]),Activity (PC-3 [4]),selectivity ratio [5],Activity (PC-3 [6]) [µM],selectivity ratio [7],IC50 at 48 h [8] [µM],Activity (PC-3 [9]),Activity (PC-3 [10])
O=S(=O)(c1ccccc1)c1c(OCCCCCCCCCCCCO)no[n+]1[O-],4.3,0.04,17.6,0.13,Active,inactive,137,3.2,3.4,14.8,,
COc1cc(/C=C/C(=O)N2CCC=CC2=O)cc(OC)c1OC [PIPLARTINE],5.4,3.5,8.5,5.6,,,1.5,,1,5.3,,
O=S(=O)(c1ccccc1)c1c(OCCCO)no[n+]1[O-],2.1,3.3,1.9,7.2,,,0.3,3.2,0.9,1.8,Active,inactive
COc1cc(/C=C/C(=O)N2CCC=CC2=O)cc(OC)c1OCCCCCCOc1no[n+]([O-])c1S(=O)(=O)c1ccccc1,1.1,0.3,3.3,0.13,,,26.2,23.5,3.1,3.6,,
O=S(=O)(c1ccccc1)c1c(OCCCCCCO)no[n+]1[O-],2,2.2,12.9,3.8,,,3.4,3.2,0.9,1.7,,
